Source: ChEMBL document CHEMBL1154614, “Synthesis and evaluation of stable bidentate transition metal complexes of 1-(chloromethyl)-5-hydroxy-3-(5,6,7-trimethoxyindol-2-ylcarbonyl)-2,3-dihydro-1H-pyrrolo[3,2-f]quinoline (seco-6-azaCBI-TMI) as hypoxia selective cytotoxins” (J Med Chem, 2009)

Assays:
A549 [1] = assay: Hypoxic cytotoxicity ratio, ratio of IC50 for human A549 cells under aerobic condition to IC50 for human A549 cells after 4 hrs under hypoxic condition; assay type: functional
Outline: (§1)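 Attached log-phase cells given 4 h compound exposure in parallel under oxic and hypoxic conditions; compounds in DMSO, final DMSO <1%. IC50 for inhibition of cell proliferation. Ratio = aerobic IC50/hypoxic IC50, calculated within each experiment.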

A549 [2] = assay: Cytotoxicity against human A549 cells after 4 hrs under aerobic conditions; assay type: functional, cell-based; details: A549, 4 h
Outline: (§2)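 Attached log-phase cells exposed to compound for 4 h under aerobic conditions; compounds formulated in DMSO, final DMSO <1%. IC50 = concentration giving 50% inhibition of cell proliferation. Mean ± SEM of >2 determinations.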

SK-OV-3 [3] = assay: Cytotoxicity against human SKOV3 cells after 4 hrs under aerobic conditions; assay type: functional, cell-based; details: SK-OV-3, 4 h; outline: as §2
SK-OV-3 [4] = assay: Hypoxic cytotoxicity ratio, ratio of IC50 for human SKOV3 cells under aerobic condition to IC50 for human SKOV3 cells after 4 hrs under hypoxic condition; assay type: functional; outline: as §1
UV4 = assay: Cytotoxicity against hamster UV4 cells after 4 hrs under aerobic conditions; assay type: cell-based; details: Cricetulus griseus, UV4, 4 h; outline: as §2
[5] = Cytotoxicity against mouse EMT6V cells after 4 hrs under aerobic conditions; assay type: functional, cell-based; outline: as §2
[6] = Solubility in alpha-MEM in presence of FCS; assay type: physicochemical; details: alpha-MEM with FCS
CHO-AA8 = assay: Cytotoxicity against hamster AA8 cells after 4 hrs under aerobic conditions; assay type: cell-based; details: Cricetulus griseus, CHO-AA8, 4 h; outline: as §2

## CN(C)CCOc1ccc(/C=C/C(=O)N2CC(CCl)c3c2cc(O)c2ncccc32)cc1 (stereo not given)
A549 [1]
  Ratio IC50: 0.86
A549 [2]
  IC50: 0.92 nM
SK-OV-3 [3]
  IC50: 1.9 nM
SK-OV-3 [4]
  Ratio IC50: 0.65
UV4
  IC50: 0.73 nM
[5]
  IC50: 0.58 nM
[6]
  solubility: 860 µM
CHO-AA8
  IC50: 2.6 nM

## COc1ccc(/C=C/C(=O)N2CC(CCl)c3c2cc(O)c2ncccc32)cc1O (stereo not given)
A549 [2]
  IC50: 0.18 nM
SK-OV-3 [3]
  IC50: 0.17 nM
[6]
  solubility: 110 µM

## COc1ccc(/C=C/C(=O)N2CC(CCl)c3c2cc(O)c2ncccc32)cc1 (stereo not given)
A549 [2]
  IC50: 0.09 nM
SK-OV-3 [3]
  IC50: 0.29 nM
[6]
  solubility: 40 µM

## COc1ccc2[nH]c(C(=O)N3CC(CCl)c4c3cc(O)c3ncccc43)cc2c1 (stereo not given)
A549 [1]
  Ratio IC50: 1.51
A549 [2]
  IC50: 0.08 nM
SK-OV-3 [3]
  IC50: 0.27 nM
SK-OV-3 [4]
  Ratio IC50: 0.91
[6]
  solubility: 110 µM

## COc1cc2cc(C(=O)N3C[C@H](CCl)c4c3cc(O)c3ncccc43)[nH]c2c(OC)c1OC
A549 [2]
  IC50: 8.8 nM
SK-OV-3 [3]
  IC50: 8.5 nM
UV4
  IC50: 4.6 nM
[5]
  IC50: 7.3 nM
CHO-AA8
  IC50: 22 nM

## CN(C)CCOc1ccc2[nH]c(C(=O)N3CC(CCl)c4c3cc(O)c3ncccc43)cc2c1 (stereo not given)
A549 [1]
  Ratio IC50: 1.11
A549 [2]
  IC50: 1.3 nM
SK-OV-3 [3]
  IC50: 6.9 nM
SK-OV-3 [4]
  Ratio IC50: 0.56
UV4
  IC50: 1.7 nM
[5]
  IC50: 0.74 nM
[6]
  solubility: 32 µM
CHO-AA8
  IC50: 4.4 nM

## COc1cc2cc(C(=O)N3C[C@@H](CCl)c4c3cc(O)c3ncccc43)[nH]c2c(OC)c1OC
A549 [2]
  IC50: 0.04 nM
SK-OV-3 [3]
  IC50: 0.11 nM
UV4
  IC50: 0.04 nM
[5]
  IC50: 0.03 nM
CHO-AA8
  IC50: 0.07 nM

## COc1cc2cc(C(=O)N3CC(CCl)c4c3cc(O)c3ncccc43)[nH]c2c(OC)c1OC (racemic)
A549 [1]
  Ratio IC50: 0.76
A549 [2]
  IC50: 0.06 nM
SK-OV-3 [3]
  IC50: 0.26 nM
SK-OV-3 [4]
  Ratio IC50: 0.69
UV4
  IC50: 0.07 nM
[5]
  IC50: 0.05 nM
[6]
  solubility: 30 µM
CHO-AA8
  IC50: 0.14 nM
